The text below walks through data of ChEMBL document CHEMBL4396968, “Small-molecule inhibitors of nisin resistance protein NSR from the human pathogen Streptococcus agalactiae” (Bioorg Med Chem, 2019).

Data set [1] concerns Streptococcus agalactiae. Briefly: Inhibition of Streptococcus agalactiae NSR transfected in Lactococcus lactis NZ9000 cells assessed as potentiation of nisin-induced growth inhibition by measuring reduction in nisin IC50 at 120 uM incubated for 5 hrs by optical density based assay relative to nisin alone. The procedure, abridged: (§1)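 SaNSR-expressing L. lactis NZ9000 preincubated at OD595 0.1 with fixed compound (120 or 300 µM), mixed with serial nisin dilutions, and read by OD595 after 5 h at 30 °C. Nisin IC50 taken from dose-response curves. Expressed as % ratio of the IC50 with compound to the IC50 of the same strain without it; ≥3 independent experiments.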

The subject of data set [2] is Streptococcus agalactiae. Briefly: Inhibition of Streptococcus agalactiae NSR transfected in Lactococcus lactis NZ9000 cells assessed as potentiation of nisin-induced growth inhibition by measuring reduction in nisin IC50 at 300 uM incubated for 5 hrs by optical density based assay relative to nisin alone. The gist of the method: as §1
Data set [3] deals with Streptococcus agalactiae. Briefly: Inhibition of Streptococcus agalactiae NSR transfected in Lactococcus lactis NZ9000 cells assessed as bacterial growth inhibition at 150 uM incubated for 5 hrs by optical density based assay in presence of 30 nM nisin. The gist of the method: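 L. lactis NZ9000 carrying the SaNSR plasmid, and an empty-plasmid control strain, grown overnight in GM17 with 5 µg/ml erythromycin and 1 ng/ml nisin. Diluted to OD595 0.1 and preincubated 30 min at 30 °C, then exposed to compound plus 30 nM nisin for 5 h at 30 °C. Specific inhibition is the OD ratio between strains as %; ≥3 independent experiments.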

Data set [4] concerns Streptococcus agalactiae COH1. Kind of data set: Binding affinity to N-terminal 8xHis-tagged Streptococcus agalactiae COH1 NSR30 (30 amino acids deletion at N-terminal transmembrane region) expressed in Escherichia coli BL21 (DE3) cells at 18 mM by STD NMR method. The note with it: 1.8 mM, in the assay text read “1.8 mM” for “18 mM”. The gist of the method: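 His-tagged SaNSR30 induced with 1 mM IPTG at OD600 0.8–1.0 and expressed overnight at 18 °C. Purified by metal-affinity chromatography with 150 mM histidine elution, then size exclusion in 25 mM MES pH 6, 150 mM NaCl.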

For data set [5], the system named is Lactococcus lactis. Briefly: Growth inhibition of Lactococcus lactis NZ9000 transfected with Streptococcus agalactiae NSR at 300 uM incubated for 5 hrs in absence of nisin by optical density based assay. The class given is organism-based. The note with it: in vivo.

The structures appear in SMILES notation. Activity calls are given as the source filed them. The calls are words filed in the database; no cut-off is given here. Residues, ends and D or L forms follow the SMILES beside them. *: point of attachment. Boc = CC(C)(C)OC(=O)*; Bn = c1ccc(C*)cc1

`CC(C)(CO)NC(=O)NCC12CC3CC(CC(C3)C1)C2`: the inhibition in data set [1] was 4%; in data set [2] it was 8.5%.

On to `COc1ccc(C2(CNC(=O)c3cn(C(C)C)c(=O)c4ccccc34)CCOCC2)cc1`, for which the inhibition in data set [3] was 4.86%.

With `Cc1ccc(-n2nc(C)c(NC(=O)Cn3cnc4c3c(=O)n(C)c(=O)n4C)c2C)cc1`, the inhibition in data set [3] was 14.2%.

Consider `Cc1cc(C)c2c(=O)n(CC(=O)Nc3ccc(C(C)C)cc3)c(=O)n(Cc3ccco3)c2n1`, for which, in data set [3], the inhibition was less than 1%.

Turning to `CC(C(=O)NC(CO)(CO)CO)c1ccc2c(c1)[nH]c1ccc(Cl)cc12` (centres undefined), the inhibition in data set [3] turned out to be 8.21%.

For `O=C(CCn1c(=O)oc2cc(Cl)ccc21)Nc1ccc(N2CCOCC2)nc1`, in data set [3], the inhibition was found to be 19%.

As for `N#Cc1ccc(NC(=O)NC(CO)c2ccccc2)cc1` (centres undefined), the inhibition came to 8.1% in data set [1] and 13.5% in data set [2].

In the case of `CC(C)NC(=O)Nc1ccc(Cl)cc1`, the inhibition in data set [2] was less than 1%.

As to `COc1ccc(-c2cc(N3CCCN(C(=O)C4(c5ccc(OC)cc5)CC4)CC3)[nH]n2)cc1`, the inhibition turned out to be 20.7% in data set [3] and 20.5% in data set [2].

On to `OC(CNc1ccccc1Cl)COc1ccc(OCC(O)CNc2ccccc2Cl)cc1` (centres undefined), for which the inhibition in data set [3] is less than 1%.

Consider `CNC(=O)CNC(=O)c1cccc(S(=O)(=O)NC(C)c2ccccc2)c1` (centres undefined), for which the inhibition in data set [3] stood at 7.92%.

Turning to `O=C(CC1NC(=O)c2ccccc2NC1=O)NCc1nc(-c2ccccc2Cl)no1` (centres undefined), the inhibition in data set [3] is less than 1%.

Take `CC(CO)NC(=O)Nc1ccc(C(F)(F)F)cc1` (centres undefined): the inhibition in data set [2] was less than 1%.

For `CCCC(=O)Nc1ccc(CNC(=O)NCC(CO)Cc2ccc(C)cc2)cc1` (centres undefined), the inhibition in data set [3] was found to be 19.6%.

For the molecule `CC(CO)(CO)NC(=O)NC1CCCCC1`, the inhibition in data set [2] is less than 1%.

For `CCCCn1nc(C(=O)N[C@@H](Cc2c[nH]c3ccccc23)C(=O)O)c2ccccc2c1=O`, in data set [3], the inhibition was found to be 3.21%.

`Cc1cc(C)c(S(=O)(=O)N2CCCC2CNC(=O)C(=O)Nc2ccccc2C#N)c(C)c1` (centres undefined): the inhibition in data set [3] was less than 1%.

`CC(=O)Nc1ccc(NC(=O)CSc2nc3ccccc3c(=O)n2-c2ccccc2)cc1`: the inhibition in data set [3] turned out to be 7.58%.

Regarding `N#Cc1ccc(NC(=O)NCCNC(=O)Nc2ccc(C#N)cc2)cc1`, the inhibition in data set [2] was less than 1%.

`CC(O)(CNC(=O)NCC[S+]([O-])c1ccccc1)c1ccco1` (centres undefined): the inhibition in data set [3] was determined as 13.4%.

As for `CCN(CC)Cc1ccc(CNC(=O)NCc2ccc(Cn3ccnc3)cc2)cc1`, the inhibition in data set [3] is less than 1%.

For `CC(CO)NC(=O)Nc1ccc(Cl)cc1` (centres undefined), the inhibition in data set [2] is less than 1%.

With `O=C(Nc1ccc(C(F)(F)F)cc1)NC1(CO)CCOCC1`, the inhibition in data set [1] and in data set [2] was less than 1% each time.

With `Cc1cc(C)c2c(C)nn(-c3ccc(NC(=O)CCc4nc5ccccc5c(=O)[nH]4)cc3)c2n1`, the results for the inhibition in data set [3] and in data set [2] were less than 1% and 1.9%, respectively.

For the molecule `O=C(Nc1ccccc1C(F)(F)F)NC(CO)(CO)C(F)(F)F`, the inhibition in data set [1] and in data set [2] was less than 1% in each case.

As to `CCC(CC)(CO)NC(=O)Nc1cccc(Oc2ccccc2)c1`, the inhibition in data set [2] was less than 1%.

`CC1CCc2nc(NC(=O)c3ccccc3NC(=O)CSc3nccn3C)sc2C1` (centres undefined): the inhibition in data set [3] was 1.38%.

Turning to `CCc1ccc(NC(=O)C(=O)NCC(c2ccc3c(c2)OCO3)N2CCN(C)CC2)cc1` (centres undefined), in data set [3], the inhibition was 6.03%.

In the case of `O=C(Cn1cnc2c(oc3ccccc32)c1=O)NCc1ccccc1Cn1ccnc1`, the inhibition in data set [3] is less than 1%.

As for `O=C(CNC(=O)c1ccc2c(c1)OCO2)NCCc1c[nH]c2ccccc12`, in data set [3], the inhibition was less than 1%.

For the molecule `O=C(CC[C@H]1NC(=O)c2ccccc2NC1=O)NCc1nc2ccccc2[nH]1`, the inhibition in data set [3] was determined as 9.95%.

`Cc1[nH]c(SCC(=O)Nc2[nH]c(Cc3ccccc3)c(C)c2C#N)nc1Cc1ccccc1`: the inhibition in data set [3] stood at 15.3%.

For `O=C(NCC(O)c1ccc(O)cc1)C(=O)Nc1ccccc1O` (centres undefined), in data set [3], the inhibition turned out to be 13.6%.

Consider `CCc1cc(=O)[nH]c(-n2nc(C)cc2NC(=O)C(=O)NCCc2ccccc2)n1`, for which the inhibition in data set [3] was less than 1%.

With `CC(CO)(CO)NC(=O)Nc1ccc(Cl)c(Br)c1`, the inhibition in data set [3] came to 57.9%; in data set [1] it was 50.5%. In data set [4], the result was Active. Besides, the “growth inhibition (GI)” value in data set [5] is given as “Toxic”.

With `CCCCc1ccc(NC(=O)CN2C(=O)NC(C)(Cc3ccc(OC)c(OC)c3)C2=O)cc1` (centres undefined), the inhibition in data set [3] stood at 14.1%.

As to `COc1ccc2[nH]cc(CCNC(=O)CC3C(=O)Nc4c3c(=O)n(C)c(=O)n4C)c2c1` (centres undefined), the inhibition in data set [3] worked out at 11.3%.

Consider `Cc1cc(C)nc(NC(Cc2ccccc2)C(=O)NCc2nc3ccccc3[nH]2)n1` (centres undefined), for which, in data set [3], the inhibition was less than 1%.

Consider `COc1ccccc1-n1cc(C(=O)N2Cc3nc[nH]c3CC2C(=O)O)cn1` (centres undefined), for which, in data set [3], the inhibition came out at 10.8%.

As for `CC(O)C(NC(=O)C(Cc1ccc(OCc2ccccc2)cc1)NC(=O)CNC(=O)OC(C)(C)C)C(N)=O` (stereo not drawn) (Boc-Gly-Tyr(Bn)-Thr-NH2; configuration not given here), the inhibition in data set [3] is 17.5%.

For the molecule `COc1ccc(C2(CNC(=O)C(=O)Nc3ccc(Br)cc3)CCOCC2)cc1`, the inhibition in data set [3] was less than 1%.

Take `O=C(NCc1ccccc1)C(=Cc1ccc(O)c(O)c1)C(=O)NCc1ccccc1`: the inhibition in data set [3] was 16.9%; in data set [2] it was 32.2%.

On to `CCn1c(=O)n(CCC(=O)Nc2nc(-c3ccc4c(c3)CCO4)cs2)c2ccccc21`, for which, in data set [3], the inhibition is less than 1%.

For the molecule `Cc1ccc2c(c1)-c1c(cnn1CC(=O)NC(C)c1ccc3c(c1)OCCO3)CO2` (centres undefined), the inhibition in data set [3] was less than 1%.
